Fewer inactive variants are shown than the library holds. Some results are limits rather than exact numbers.

B1: tRNA (parent)
chain: GUUCCGUUGGCGUAAUGGUAACGCGUCUCCCUCCUAAGGAGAAGACUGCGGGUUCGAGUCCCGUACGGAACG

The data set covers variants of B1. The data set is described as follows: yeast fitness relative to wild type (ratio to wild type); higher = fitter; tRNA-Arg(CCU), competitive growth, 37 C, YPD. Summed up: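 Gene amplicons from the start population and from each of six end populations were read by 100-nucleotide paired-end sequencing. Those end populations came from pooled Saccharomyces cerevisiae strains carrying tRNA-Arg(CCU) gene variants at the native locus, competed in YPD at 37°C for 24 hours. Fitness relative to wild type was worked out from changes in genotype frequencies. Genotypes needed ≥ 100 starting reads, and estimates < 0.5 were set to 0.5.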
Turning to U2C A40C A69C, the yeast fitness amounted to 0.633.
Turning to U2A C11G A57U C66U, the yeast fitness is 0.588.
The figure for U2A G38C G44C A69U is at most 0.5.
The figure for U2A C55U is 0.661; for U2A C55A it is 0.714.
The result for U2C C4A G18C G63A reads 0.633.
For U2A C33G A42C G63A, the yeast fitness is at most 0.5.
The figure for U2A G9A C49A is at most 0.5.
The result for U2A C4U reads 0.965; that for U2A C24G A43U C46U, 0.542; that for U2A U19C, 0.867.
As for U2A U3A U7A A57G, the yeast fitness was at most 0.5.
Turning to U2A G9C U13A A15G C33A A37U G50C C61U, the yeast fitness came to 0.58.
The figure for U2A G23A C29G is 0.666.
Take U2A G9A A20C C24U: the yeast fitness was at most 0.5.
Regarding U2A C5U, the yeast fitness turned out to be 0.906.
On to U2A C5G, for which the yeast fitness stood at 0.728.
Turning to U2C C5U A40U G50A, the yeast fitness was at most 0.5.
The figure for U2A G9A C11U G51C C55U A69C A70U is at most 0.5; for U2C A20U U28A G67U it is 0.579; for U2A A43U A57C C61U it is 0.578.
For the variant U2A C27U A36G, the yeast fitness was determined as 0.578.
With U2A C27U A36C, the yeast fitness is at most 0.5.
The result for U2A U47G C66U reads at most 0.5.
With U2C C4U A37C G48A C60G A65U, the yeast fitness was at most 0.5.
Consider U2A U16C C30A G56A G68C, for which the yeast fitness turned out to be 0.541.
Take U2A G12C C34G A65U: the yeast fitness was at most 0.5.
The result for U2C A14U C29U reads 0.626; that for U2A G18C, 0.592.
Turning to U2A C5G G63C G67C A69U, the yeast fitness is at most 0.5.
As for U2C A20U, the yeast fitness amounted to 0.91.
Take U2C A14U U47A C61G A70G: the yeast fitness is at most 0.5.
As to U2C A70G, the yeast fitness is 0.945.
U2A U28C: the yeast fitness is 0.835.
Take U2A U16G G18C: the yeast fitness was found to be 0.614.
For U2C A14G G18A U32A G44A A65C, the yeast fitness was 0.539.
For U2A C4G C55A, the yeast fitness came to 0.57.
For the variant U2A G6A U16C U28A G50A, the yeast fitness is at most 0.5.
As to U2A A69U, the yeast fitness turned out to be 0.874.
As for U2A A69C, the yeast fitness was found to be 0.959.
On to U2A G41C G50C C62G C66G, for which the yeast fitness is at most 0.5.
The result for U2A G6C A37U reads at most 0.5; that for U2A G17A A45G, 0.587.
Regarding U2A C5U C29G A37U A65G, the yeast fitness was at most 0.5.
Turning to U2A A70U, the yeast fitness came to 1.06.
Consider U2A A70G, for which the yeast fitness turned out to be 0.979.
Regarding U2A C24G A37C C66U, the yeast fitness is at most 0.5.
As for U2A A57U, the yeast fitness was found to be 0.663.
Take U2A U3G C29G C30G C46G: the yeast fitness stood at 0.612.
On to U2A U3G C29G C30G C46A, for which the yeast fitness was at most 0.5.
In the case of U2A C24G A37C G56C, the yeast fitness was at most 0.5.
Consider U2A C11A A14G C29U G68U, for which the yeast fitness is 0.564.
On to U2A G25C A70G, for which the yeast fitness is 0.568.
Take U2A U28C G41C U54A G67U: the yeast fitness is at most 0.5.
With U2A C24U A45U G67A, the yeast fitness was at most 0.5.
U2A U8C G23A C29G: the yeast fitness is at most 0.5.
U2A A43C C49U: the yeast fitness turned out to be 0.602.
As for U2A C24U A70C, the yeast fitness was found to be 0.894.
In the case of U2A U7A, the yeast fitness was 0.666.
Consider U2A G10A A20U C22G G44C C61G, for which the yeast fitness amounted to 0.502.
The figure for U2A G9A A20C C24U C61G is at most 0.5; for U2A A45G it is 1.09.
Consider U2A A45U, for which the yeast fitness stood at 0.863.
In the case of U2A C11G C31G, the yeast fitness amounted to 0.6.
On to U2A C24G C31U C33G A42C A43U A65U, for which the yeast fitness was at most 0.5.
The result for U2A C27G reads 0.764.
Regarding U2A G50C C55G C62G, the yeast fitness was at most 0.5.
Take U2A G41C U59A C61A C66U G68C: the yeast fitness is at most 0.5.
For U2A U13A U35G U64A A65C, the yeast fitness is at most 0.5.
The result for U2A U3G A36U reads at most 0.5; that for U2C A14C U35C, at most 0.5.
Regarding U2C, the yeast fitness worked out at 1.
On to U2A C5A C31A A43G A45C, for which the yeast fitness was at most 0.5.
The figure for U2A G25C A45U is 0.585; for U2C C4A C34A A43G G52C C60G A65G it is at most 0.5; for U2C A14U it is 0.764.
Regarding U2A A43C C61U, the yeast fitness is 0.572.
As for U2A C5U A65U A69U, the yeast fitness was 0.614.
Take U2C C11A C22G G41A A43C G51C: the yeast fitness is at most 0.5.
On to U2A C29A, for which the yeast fitness worked out at 0.625.
Take U2A U7A A15U G56A: the yeast fitness was at most 0.5.
U2A C11G C30A G44U A57G: the yeast fitness was at most 0.5.
The result for U2A G6C C29A U59G reads 0.603; that for U2A A65C, 0.848; that for U2C A42G, 0.821.
The result for U2C A42U reads 0.937.
Consider U2C A42C, for which the yeast fitness came to 0.914.
U2A C5U C11U A14U G17A A21C G38C C49A: the yeast fitness was at most 0.5.
Consider U2C C4U A36G G44C, for which the yeast fitness is 0.615.
As for U2A C11G A21G A65U, the yeast fitness was at most 0.5.
On to U2A U54C, for which the yeast fitness came to 0.932.
The figure for U2C A43G is 0.887; for U2A A37U U53A C62U it is at most 0.5.
Consider U2C C4A G17A C60G, for which the yeast fitness was at most 0.5.
The figure for U2A U32C A57G is 0.652.
As to U2C A14G G18A U32A U59A, the yeast fitness was at most 0.5.
For U2A C11G C27G U54A, the yeast fitness was at most 0.5.
U2A U26A: the yeast fitness turned out to be 1.06.
For U2A G6A C11U C31G A69U, the yeast fitness was at most 0.5.
The figure for U2A U19G A20U U64C is at most 0.5.
As to U2A U8A C33U A43U, the yeast fitness was at most 0.5.
The result for U2A G9C A14C C34U C60G reads 0.551; that for U2C A21U U54G, at most 0.5.
U2A C5A G41A A42C G50C A70G: the yeast fitness is at most 0.5.
The result for U2A C61U reads 0.768; that for U2A G23A G68U, at most 0.5.
As for U2A C34U G48A C60U, the yeast fitness was 0.602.
The result for U2C A14C G39A A57U reads at most 0.5; that for U2A U8C A42U, 0.64.
On to U2A U13G U28A A36U A45U A57G, for which the yeast fitness stood at 0.59.
Turning to U2A A40U G48C, the yeast fitness is at most 0.5.
Take U2A C22G C62U G63C: the yeast fitness is at most 0.5.
As for U2C A15U A20U A69U, the yeast fitness was at most 0.5.
In the case of U2A G6A, the yeast fitness came out at 0.775.
Turning to U2A C5A G9C U16C G25C G68C, the yeast fitness amounted to 0.586.
With U2A C46A G58A, the yeast fitness was determined as 0.622.
Take U2A U3A U16C C24U A69U: the yeast fitness was at most 0.5.
Turning to U2A G17C C46U U59A, the yeast fitness is at most 0.5.
For U2A C5G G38C, the yeast fitness is at most 0.5.
For the variant U2A C4A C46G G52A, the yeast fitness was at most 0.5.
The result for U2A C55A A69U reads at most 0.5; that for U2A U32A A69C, 0.612; that for U2A U3C G18C C29G U54A, at most 0.5.
On to U2C A15C C24A G41C G68A, for which the yeast fitness is at most 0.5.
Consider U2A C49U, for which the yeast fitness was 0.981.
U2A A37U: the yeast fitness worked out at 0.689.
The result for U2A A37C reads 0.833; that for U2A C11G C31U A36G, 0.646.
Consider U2A G23C C31U, for which the yeast fitness is at most 0.5.
With U2A U16G A69C, the yeast fitness came out at 0.85.
The figure for U2C C4U C46U G50U C55U is at most 0.5; for U2A A36G it is 0.985; for U2A U53G it is at most 0.5.
Turning to U2A U3G C34U, the yeast fitness was at most 0.5.
Take U2A G68A: the yeast fitness worked out at 0.825.
For U2A C4U U8G C31A G44C A65G, the yeast fitness was at most 0.5.
On to U2A C5U C66U, for which the yeast fitness turned out to be 0.661.
Turning to U2A C5U C31A C62U, the yeast fitness is at most 0.5.
Turning to U2A C11U U19G A42U G48A, the yeast fitness is at most 0.5.
In the case of U2C C4A U28C G44C, the yeast fitness amounted to 0.601.
As for U2C A57G C66G, the yeast fitness was at most 0.5.
For U2A U28C G39A G68A, the yeast fitness is at most 0.5.
Turning to U2A U47A A65C, the yeast fitness was at most 0.5.
On to U2C A40C C66A, for which the yeast fitness was at most 0.5.
As for U2A G12A A21C, the yeast fitness was 0.515.
U2C A40C A42U C49G C66G: the yeast fitness is at most 0.5.
On to U2A U19G C29G, for which the yeast fitness is at most 0.5.
Turning to U2A G48A, the yeast fitness was determined as 0.978.
On to U2C C4U, for which the yeast fitness amounted to 0.969.
In the case of U2A A40G A43U A45C A57G A65C, the yeast fitness was at most 0.5.
As for U2A U16A G56C A57G, the yeast fitness was at most 0.5.
Turning to U2A U3C C24G C33G C66U, the yeast fitness is at most 0.5.
U2C A43G A57C A65U: the yeast fitness was at most 0.5.
The result for U2A G6A U28G reads at most 0.5.
The figure for U2C A37G G39A is at most 0.5; for U2A C11G U35G U47A G48A A65U it is at most 0.5; for U2A U32A A65U A69C it is at most 0.5.
The result for U2A C11G A42U reads at most 0.5.
On to U2A U8A C34A A65U, for which the yeast fitness was at most 0.5.
The figure for U2A C5A C66U is at most 0.5; for U2C A65C it is 0.86.
The figure for U2C C4U A70C is 0.733; for U2C A57U C62U it is 0.549; for U2A U16C U28A G50A it is at most 0.5.
The figure for U2A G10C C27G G39U G50C G58A is at most 0.5; for U2A U3G C11A G12A U16C C22G C62U it is at most 0.5; for U2A G10A G17C U35C C55G it is at most 0.5.
